Measured values as given in ChEMBL document CHEMBL1142412, “Bis-(-)-nor-meptazinols as novel nanomolar cholinesterase inhibitors with high inhibitory potency on amyloid-beta aggregation” (J Med Chem, 2008).

Key:
[1] = species on record: Mus musculus; test: Selectivity for mouse brain AChE over mouse serum BChE; format: tissue-based
[2] = target: T1, Acetylcholinesterase (Homo sapiens, UniProt P22303); test: Inhibition of human recombinant AChE-induced amyloid beta aggregation at 100 uM by thioflavin T fluorescence method
Summary of the method: (§1)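 Aβ(1–40), stock from HFIP, dissolved in DMSO, final 230 µM, incubated 48 h at room temperature in 0.215 M sodium phosphate pH 8.0 with human recombinant AChE (final 2.3 µM, Aβ:AChE 100:1) ± inhibitor. […] Run in duplicate.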

[3] = target: T1, Acetylcholinesterase; test: Inhibition of human recombinant AChE-induced amyloid beta aggregation at 200 uM by thioflavin T fluorescence method; summary of the method: as §1
[4] = target: T1, Acetylcholinesterase; test: Inhibition of human recombinant AChE-induced amyloid beta aggregation by thioflavin T fluorescence method; summary of the method: as §1
[5] = target: T2, Acetylcholinesterase (Mus musculus, UniProt P21836); test: Inhibition of mouse brain AChE
T2 sequence (P21836 whole entry): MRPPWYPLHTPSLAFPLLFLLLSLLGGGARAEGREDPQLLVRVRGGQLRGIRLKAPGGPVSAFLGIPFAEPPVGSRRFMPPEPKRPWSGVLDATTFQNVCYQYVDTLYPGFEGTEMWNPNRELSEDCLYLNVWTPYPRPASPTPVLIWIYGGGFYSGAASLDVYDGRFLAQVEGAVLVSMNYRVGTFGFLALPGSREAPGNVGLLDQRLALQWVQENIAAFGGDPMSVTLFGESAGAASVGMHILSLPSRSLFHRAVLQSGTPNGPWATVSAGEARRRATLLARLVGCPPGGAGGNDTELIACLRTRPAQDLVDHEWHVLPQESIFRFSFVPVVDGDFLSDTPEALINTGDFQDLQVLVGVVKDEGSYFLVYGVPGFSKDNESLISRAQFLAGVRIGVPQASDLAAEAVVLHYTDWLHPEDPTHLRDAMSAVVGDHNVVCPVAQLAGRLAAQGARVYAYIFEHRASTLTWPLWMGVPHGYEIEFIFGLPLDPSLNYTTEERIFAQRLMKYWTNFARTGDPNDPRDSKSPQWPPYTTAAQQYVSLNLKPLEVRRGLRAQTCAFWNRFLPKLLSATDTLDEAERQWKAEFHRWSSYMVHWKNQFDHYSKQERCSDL

[6] = target: Cholinesterase (Mus musculus, UniProt Q03311); test: Inhibition of mouse serum BChE
Summary of the method: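 Modified Ellman assay with mouse serum as the enzyme source. Inhibitor at several concentrations, preincubated 20 min at 37 °C with DTNB. Substrate butyrylthiocholine iodide 0.05 mM. ΔA412 read at 25 °C. IC50 by nonlinear regression of log concentration–response. Mean ± SEM of at least three independent measures.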

T1 sequence (P22303 whole entry): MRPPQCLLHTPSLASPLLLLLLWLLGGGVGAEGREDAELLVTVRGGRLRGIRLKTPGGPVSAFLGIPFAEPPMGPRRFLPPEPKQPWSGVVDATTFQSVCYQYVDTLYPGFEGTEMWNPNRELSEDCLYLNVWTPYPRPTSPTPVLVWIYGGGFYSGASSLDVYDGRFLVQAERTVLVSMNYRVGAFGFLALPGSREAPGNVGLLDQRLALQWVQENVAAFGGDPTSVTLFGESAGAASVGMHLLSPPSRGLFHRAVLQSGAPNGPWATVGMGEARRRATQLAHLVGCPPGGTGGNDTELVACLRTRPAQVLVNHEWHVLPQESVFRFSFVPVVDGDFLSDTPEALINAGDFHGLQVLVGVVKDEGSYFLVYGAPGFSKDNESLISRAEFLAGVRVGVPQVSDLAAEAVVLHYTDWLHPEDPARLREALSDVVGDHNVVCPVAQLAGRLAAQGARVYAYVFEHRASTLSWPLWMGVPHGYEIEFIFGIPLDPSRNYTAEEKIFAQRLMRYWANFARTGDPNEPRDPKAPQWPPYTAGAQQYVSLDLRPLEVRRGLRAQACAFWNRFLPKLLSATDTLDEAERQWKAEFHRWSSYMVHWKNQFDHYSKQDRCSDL
Chain of Cholinesterase (Q03311 whole entry): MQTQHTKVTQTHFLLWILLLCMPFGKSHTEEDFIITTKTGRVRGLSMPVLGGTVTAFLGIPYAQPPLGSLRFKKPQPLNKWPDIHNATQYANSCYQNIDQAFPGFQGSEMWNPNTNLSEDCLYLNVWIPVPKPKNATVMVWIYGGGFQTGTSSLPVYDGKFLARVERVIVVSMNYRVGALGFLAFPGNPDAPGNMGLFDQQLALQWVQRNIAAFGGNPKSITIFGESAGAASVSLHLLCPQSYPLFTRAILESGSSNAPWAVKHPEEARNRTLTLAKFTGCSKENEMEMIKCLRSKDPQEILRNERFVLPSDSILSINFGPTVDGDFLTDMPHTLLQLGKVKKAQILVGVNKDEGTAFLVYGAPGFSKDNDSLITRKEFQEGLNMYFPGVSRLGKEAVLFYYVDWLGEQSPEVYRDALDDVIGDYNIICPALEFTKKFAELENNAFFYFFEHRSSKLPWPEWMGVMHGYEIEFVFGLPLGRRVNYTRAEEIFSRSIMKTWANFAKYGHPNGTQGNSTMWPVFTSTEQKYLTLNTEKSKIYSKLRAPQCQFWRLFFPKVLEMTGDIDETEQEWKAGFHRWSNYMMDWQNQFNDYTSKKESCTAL

| SMILES | Ratio IC50 [1] | inhibition [2] [%] | inhibition [3] [%] | other results |
| --- | --- | --- | --- | --- |
| CC[C@@]1(c2cccc(O)c2)CCCCN(CCCN2CCCC[C@@](CC)(c3cccc(O)c3)C2)C1 | 0.0031 | – | – | – |
| CC[C@@]1(c2cccc(O)c2)CCCCN(CCCCCCCCN2CCCC[C@@](CC)(c3cccc(O)c3)C2)C1 | 0.8 | 0 | 15.2 | – |
| CC[C@@]1(c2cccc(O)c2)CCCCN(CCCCCCCN2CCCC[C@@](CC)(c3cccc(O)c3)C2)C1 | 0.38 | – | – | – |
| CC[C@@]1(c2cccc(O)c2)CCCCN(CCCCCCCCCN2CCCC[C@@](CC)(c3cccc(O)c3)C2)C1 | 2.6 | 90.8 | 99.2 | IC50 [4]: 16.6 µM |
| CC[C@@]1(c2cccc(O)c2)CCCCN(CCCCCCN2CCCC[C@@](CC)(c3cccc(O)c3)C2)C1 | 0.098 | – | – | – |
| CC[C@@]1(c2cccc(O)c2)CCCCN(CCN2CCCC[C@@](CC)(c3cccc(O)c3)C2)C1 | 0.0029 | – | – | – |
| CC[C@@]1(c2cccc(O)c2)CCCCN(CCCCCCCCCCCN2CCCC[C@@](CC)(c3cccc(O)c3)C2)C1 | 3.1 | – | – | – |
| CC[C@@]1(c2cccc(O)c2)CCCCN(CCCCCCCCCCN2CCCC[C@@](CC)(c3cccc(O)c3)C2)C1 | 1.8 | 95.8 | 98.4 | IC50 [4]: 5.8 µM |
| CC[C@@]1(c2cccc(O)c2)CCCCN(CCCCCCCCCCCCN2CCCC[C@@](CC)(c3cccc(O)c3)C2)C1 | 2.4 | – | – | – |
| CCC1(c2cccc(O)c2)CCCCN(CCCCCN2CCCC[C@@](CC)(c3cccc(O)c3)C2)C1 (single isomer, unassigned; (-)) | 0.048 | – | – | IC50 [5]: 1 µM; IC50 [6]: 0.192 µM |
| CCC1(c2cccc(O)c2)CCCCN(C)C1 (single isomer, unassigned; (-)) [MEPTAZINOL] | 0.37 | – | 0 | IC50 [5]: 41 µM; IC50 [6]: 15 µM |
| CC[C@@]1(c2cccc(O)c2)CCCCN(CCCCN2CCCC[C@@](CC)(c3cccc(O)c3)C2)C1 | 0.0049 | – | – | – |
| CC[N+](C)(CC)CCC[n+]1c(-c2ccccc2)c2cc(N)ccc2c2ccc(N)cc21 | – | 85.6 | 98.6 | – |
